HSF1 activator = increases HSF-1 driven luciferase reporter signal. NIH3T3-HGL HSF-1 luciferase reporter, MG132, 8 h; 100% = twice DMSO control signal. activation, % at 9 µM. actives 1.7% (n = 300,000);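 active = mean replicate activation of at least 50% with a set share of replicates each reaching 50%; inconclusive = only one of those two conditions met; inactive = mean below 50% and too few replicates reaching it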
AI-2 QS mod = modulates the Vibrio harveyi AI-2 quorum sensing system; actives 0.4% (n = 300,000); AID 2094; Vibrio harveyi JMH597 AI-2 luminescence/OD600 ratio, 9 h; active compounds read low; strain lacks LuxN and CqsS sensors; 0 = neutral-control median; activity change, % at 7.5 µM; in the data active = activity change below about -75%, passing the limit was not always enough; inconclusive = no clear call, values can overlap the other calls;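 note: luminescence divided by OD600 gain over 9 h not by final OD600 alone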
HSF1 inh = HSF1 inhibition | NIH3T3-HGL HSE-luciferase, MG132-induced, luminescence 8 h; active compounds read low | activity change, negative = inhibition, % at 7.5 µM (by protocol) | actives 0.77% (n = 300,000);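 active = more than half of replicate wells show activity change below -50%, luminescence cut by over half; inconclusive = some wells, but at most half, below -50%; inactive = no replicate well below -50%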;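 note: luciferase reports HSF-1 transcriptional activity via heat shock element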
PHOSPHO1 inh = PHOSPHO1 (human) inhibition; Q8TCT1; recombinant PHOSPHO1, absorbance phosphatase assay; inhibition, % at 13.3 µM; actives 1.1% (n = 290,000); AID 1565; in the data active = inhibition above about 60%
Target sequence (Q8TCT1 whole entry, looked up): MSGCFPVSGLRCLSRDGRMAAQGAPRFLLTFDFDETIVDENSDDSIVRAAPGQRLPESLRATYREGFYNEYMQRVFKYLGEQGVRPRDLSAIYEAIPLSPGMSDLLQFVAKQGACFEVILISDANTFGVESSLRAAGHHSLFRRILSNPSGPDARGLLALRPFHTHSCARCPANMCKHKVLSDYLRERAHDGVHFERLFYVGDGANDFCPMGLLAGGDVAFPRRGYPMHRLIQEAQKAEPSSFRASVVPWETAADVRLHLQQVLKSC
ALR H2O2 inh = human ALR oxidase inhibition via reduced H2O2 | inhibition, % (test concentration not listed) | purified ALR, DTT oxidation, H2O2 HRP-luminol luminescence | P55789 | actives 3.8% (n = 290,000) | AID 485317;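 active = mean replicate inhibition above about 79%, with every replicate also reaching it, limit read from the data; inconclusive = only one of the two criteria met; inactive = mean below limit and not every replicate reaching it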
Target sequence (P55789 whole entry, looked up): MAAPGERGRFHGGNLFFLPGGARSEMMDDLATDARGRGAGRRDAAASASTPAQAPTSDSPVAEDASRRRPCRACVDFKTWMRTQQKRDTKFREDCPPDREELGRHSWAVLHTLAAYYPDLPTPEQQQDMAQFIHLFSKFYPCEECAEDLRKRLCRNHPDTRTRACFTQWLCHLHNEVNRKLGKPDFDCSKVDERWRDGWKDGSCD
HCV core dimer = HCV core protein dimerization inhibition. TR-FRET GST/Flag-core106 dimerization, 1536-well. inhibition, % at 5 µM. AID 1899. actives 0.33% (n = 300,000);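 active = inhibition above the mean of all tested compounds plus 3 SD, set per screening campaign, cut at about 45% in these data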
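Material: Tagged HCV core106 pair (GST and Flag) | Amount: GST-core106 13.5 nM, Flag-core106 17 nM | Medium: KF-containing HEPES buffer, pH 7.45, DTT, CHAPS, BSA | Reagent: Eu donor and XL665 acceptor anti-tag antibodies | Schedule: 4 h at 22.5 °C | Technique: Time-resolved FRET, ex 340 nm, em 617 and 671 nm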
Numbers stand for hits; - = inactive; ? = inconclusive; . = no result given. Sampled rows, rich in hits. Any-hit rate of the full collection: about 6.8%.

SMILES | HSF1 activator | AI-2 QS mod | HSF1 inh | PHOSPHO1 inh | ALR H2O2 inh | HCV core dimer
COc1ccc2nc(N3CCCCC3)c(/C=C3\SC(=S)NC3=O)cc2c1 | - | - | - | - | - | -
O=C1c2cccnc2C(=O)N1C1CCCCC1 | - | - | - | - | - | -
CCCn1c(C(C)NC(=O)c2ccccc2)n[nH]c1=S (stereo not drawn) | - | - | - | - | 94.3 | -
Cc1cccc(C)c1Nc1c(-c2ccsc2)nc2ncccn12 | - | - | - | - | 98 | -
Cc1cc(OCc2cc(C(=O)N(C)CCOc3ccccc3)no2)cc(C)c1Cl | - | - | - | - | - | -
Cc1sc(NC(=O)c2ccc(F)cc2)c(CN2CCCCCC2)c1C | 56.5 | - | - | - | - | -
CCOC(=O)C[C@H]1c2ccccc2S(=O)(=O)N1c1ccccc1 | - | - | - | . | - | -
Cc1ccc2oc(=O)c(/C=C(\O)c3ccccc3)nc2c1 | - | - | - | - | 98 | -
Cc1nn(-c2ccccc2)c(C)c1/C=N/n1c(-c2ccccc2Br)n[nH]c1=S | - | - | - | - | 96 | -
Cc1c(O)nc(SCC(=O)Nc2ccc3c4c(cccc24)CC3)n(-c2ccccc2)c1=O | - | - | - | - | . | -
Cc1ccc(C(=O)Nc2cc3c(cc2Cl)OCCCO3)cc1 | - | - | - | - | . | -
Oc1ccc(-c2nccc(-c3cccs3)n2)cc1 | - | - | - | - | 89 | -
COC(=O)c1ccccc1NC(=O)CSc1nc(Nc2ccccc2)nc(N2CCOCC2)n1 | 77 | - | - | - | - | -
COc1ccc2sc(-c3ccc(N(C)C)cc3)c(-c3cnc(OC)nc3)c2c1 | . | . | . | . | - | .
NC1=NC[C@H](Cc2ccc(O)cc2)N1CCC12CC3CC(CC(C3)C1)C2 | - | - | - | - | 93 | -
Cc1nnc(SCC(=O)Nc2nsc(-c3ccc(C(C)(C)C)cc3)n2)s1 | 51 | - | - | - | . | -
Cc1nonc1OCCNc1ccc([N+](=O)[O-])cc1 | - | - | - | - | - | -
O=C(O)c1ccc(CSc2nc3ccc(NC(=O)c4ccccc4C(=O)O)cc3s2)cc1 | - | - | - | - | 99 | -
CCn1nc(C)c(CNC(=O)Nc2ccc3c(c2)OCO3)c1C | - | - | - | - | . | -
CCN(CCCNC(=O)CCn1c(=O)[nH]c2ccccc2c1=O)c1ccccc1 | - | - | - | - | 97.8 | -
N/C(=N\OC(=O)c1cccs1)c1ccc(Cl)cc1 | 60 | - | - | - | - | -
O=C(CN(Cc1ccco1)C(=O)CNS(=O)(=O)c1ccc(F)cc1)NCc1ccco1 | - | - | - | - | - | -
O=C(NCCN1CCOCC1)C(=O)c1c[nH]c2ccccc12 | - | - | - | - | - | -
Cc1ccc(C(=O)Nc2nc(-c3ccccn3)cs2)o1 | - | - | - | - | - | -
O=C1CC(NS(=O)(=O)c2cccs2)CN1c1cccc(F)c1 (stereo not drawn) | - | - | - | . | - | -
SMILES | HSF1 activator | AI-2 QS mod | HSF1 inh | PHOSPHO1 inh | ALR H2O2 inh | HCV core dimer
COc1ccc(CCNC(=O)[C@H](CC(C)C)NC(=O)N2CCn3c2nc2ccccc23)cc1OC | 56 | - | - | - | - | -
O=C(Nc1ccc(/C=C/c2nc3ccccc3o2)cc1)c1ccc(F)cc1 | - | - | - | - | - | -
O=C(C[n+]1ccccn1)c1ccccc1 | - | - | - | - | - | -
COC(=O)c1ccccc1NC(=O)c1ccc2c(c1)OCCO2 | - | - | - | - | - | -
Cc1ccccc1CN(C)C(C)C(=O)NCc1ccccc1 (stereo not drawn) | - | - | - | - | - | .
CCc1ccccc1-n1c(SCC(=O)Nc2ccc3c(c2)OCCO3)nc2[nH]ncc2c1=O | - | - | -67.8 | - | - | -
O=Cc1ccc(OC2OCCOC2Oc2ccc(C=O)cc2)cc1 (stereo not drawn) | - | - | - | - | - | -
O=C(NCCCN1CCOCC1)c1cc(-c2ccc(O)cc2)on1 | - | - | - | - | 98 | -

Screening results: PubChem, several laboratories
